Entries after “also recorded” stand apart in the source; their conditions may differ. Read-outs that look alike come from different tables or passages of the source. Blank lines part the entries; values can stand above or below the compound they belong to.
Key:
[1] = test system: term human placental lobule; type: in vitro ADME; conditions: for fetal/maternal concentration ratio: HSA 30 mg/ml
[2] = cited from earlier work
[3] = test system: perfused placental tissue; experiment: Effect of bupropion on placental tissue viability; parameters: species or system human; conditions: for effect on placental viability and functional parameters: 150 ng/ml and 450 ng/ml bupropion
[4] = cited from earlier work; for pharmacologic activity: hepatic metabolites
placental tissue enzymes = experiment: Metabolism of bupropion by placental tissue during perfusion; conditions: end of 4 hours of perfusion
[5] = type: physicochemical
Method in brief: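 Test compound as the [3H] form recirculated for 4 h through the closed perfusion circuit (glassware, teflon tubing, tygon peristaltic-pump tubing) without placenta, in M199 with dextran 40, heparin, gentamicin, sulfamethoxazole and trimethoprim at 37 °C. Run without and with human serum albumin at 30 mg/mL. Loss of radiolabel from the medium was tracked over 4 h.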

[6] = end of 4-hour perfusion, independent of initial concentration
[7] = bupropion 150 ng/mL, 4 hours of perfusion
[8] = bupropion 450 ng/mL, 4 hours of perfusion

Compound: Cc1cc(=O)n(-c2ccccc2)n1C [AP, antipyrine]
transplacental transfer to the fetal circuit ([1]; antipyrine 20 μg/mL co-transfused marker, 4 hours): approximately 50% | binding to plasma proteins and human serum albumin [2]: minimal binding

decline in concentration in the maternal circuit (shape) ([1]; 150 ng/ml, 4 hours): biphasic | time at which equilibrium was achieved in the fetal circuit ([1]; 150 ng/ml, from time 0): 180 min | fetal circuit concentration as % of initial concentration ([1]; 450 ng/ml, end of 4 hours): 23 ± 2% | fetal/maternal concentration ratio ([1]; bupropion 150 ng/ml in maternal circuit, end of 4-hour perfusion): 1.07 ± 0.22 | fetal/maternal concentration ratio ([1]; bupropion 450 ng/ml in maternal circuit, end of 4-hour perfusion): 1.00 ± 0.14 | fraction of drug remaining in the maternal circuit [1, 6]: 32 ± 5% | fraction of drug retained by placental tissue [1, 6]: 48 ± 6% | concentration in the fetal circuit at the end of the experiment ([1]; initial maternal concentration 150 ng/ml, 4 hours): 0.035 ± 0.004 µg/mL | concentration in the fetal circuit at the end of the experiment ([1]; initial maternal concentration 450 ng/ml, 4 hours): 0.104 µg/mL
Compound: CC(NC(C)(C)C)C(=O)c1cccc(Cl)c1 (centres unmarked) [bupropion]
effect on placental viability and functional parameters [3]: did not affect; also recorded: do not adversely affect | O2 consumption, % of control period [3, 7]: 114 ± 37% | O2 consumption, experimental period [3, 7]: 6.6 ± 1.6 mL/min/kg | O2 transfer, % control period [3, 7]: 56 ± 21% | O2 transfer, experimental period [3, 7]: 0.0132 ± 0.006 L/h/kg | O2 consumption, % of control period [3, 8]: 98 + 38% | O2 consumption, experimental period [3, 8]: 3.7 + 1.2 mL/min kg | O2 transfer, % control period [3, 8]: 43 + 16% | release of hCG at the end of the experimental period (control period = 100%) ([3]; bupropion transfused in presence of HSA): 94 ± 12% | octanol/water partition coefficient ([2]; no reference given): 3.21 | pKa ([2]; no reference given): 7.6

Compound: CC(NC(C)(C)C)C(O)c1cccc(Cl)c1 (centres unmarked) [erythrohydrobupropion]
pharmacologic activity [4]: very low activity

Compound: C[C@H]1NC(C)(C)CO[C@]1(O)c1cccc(Cl)c1 [hydroxybupropion]
pharmacologic activity relative to the parent compound ([4]; hepatic metabolite): ~50%

Compound: C[C@H](NC(C)(C)C)[C@@H](O)c1cccc(Cl)c1 [threohydrobupropion]
pharmacologic activity [4]: very low activity | effect on placental viability and functional parameters [3]: do not adversely affect | ratio of metabolite to parent drug in placental tissue (placental tissue enzymes): 0.06 | ratio of metabolite to parent drug in the fetal circuit (placental tissue enzymes): 0.07 | ratio of metabolite to parent drug in the maternal circuit (placental tissue enzymes): 0.08

Compound: [^3H]-bupropion
binding to glassware and teflon tubing ([5]; 4 hours recirculation in absence of placenta): negligible | decline of initial amount in the medium ([5]; 4 hours recirculation in absence of placenta, no HSA): 40% | reduction of binding to tygon tubing ([5]; after addition of 30 mg/mL HSA to the perfusion medium): 25%

Reference: PMC2873069 (The journal of maternal-fetal & neonatal medicine : the …, 2010)
